No end group written: not given here.

These results are taken from PMC10998571 (Proceedings of the National Academy of Sciences of the …, 2024).

In series [1] the target is T1, TNFR1 (Homo sapiens, UniProt P19438).
T1 sequence (P19438 30-242) 1: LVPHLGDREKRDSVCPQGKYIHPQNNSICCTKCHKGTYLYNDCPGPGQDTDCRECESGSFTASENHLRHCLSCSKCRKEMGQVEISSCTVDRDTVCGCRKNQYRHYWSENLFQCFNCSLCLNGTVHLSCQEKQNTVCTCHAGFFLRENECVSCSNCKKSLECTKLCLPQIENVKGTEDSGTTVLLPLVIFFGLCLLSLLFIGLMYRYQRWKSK
T1 sequence (P19438 30-242) 2: T1 sequence (P19438 30-242) 1
The experiment in a line: TNFR1 FRET biosensor. It counts as cell-based. Put shortly: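 HEK293 cells transiently transfected (Lipofectamine 3000) with TNFR1ΔCD–GFP donor alone or with TNFR1ΔCD–RFP acceptor; donor-only served as the no-FRET control. Cells plated at 15,000 cells/well in 96-well plates and treated with PBS or test compound (5 to 50 µM) for 24 h. FRET read from fluorescence intensity; EC50 derived from the dose–response of FRET change.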

A further series relates to HEK293 cells. In words: MTT assay. It counts as cell-based, human. The following applies: FKC 5-50 µM, 24 h, absorbance at 560 nm, N = 4. A general note: Tetrazolium assays rely on reduction of a dye to a coloured formazan, in cell work by metabolically active cells.
In another series the test system is IL-23 receptor. The note with it: without affecting ligand binding; cited from earlier work.
For series [2] the following is noted: i.p. injection, mice; rhodamine fluorescence of tissue sections.
The test system of another series is NF-κB activation. The note with it: cited from earlier work.
Series [3] relates to IL-1β induced NF-κB activation in HEK293 cells. The experiment in a line: IL-1β induced NF-κB activation. The class given is cell-based, human. The note with it: IL-1β 50 ng/mL, 18 h, N = 4. In outline: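 HEK293 cells co-transfected with an NF-κB-response-element Firefly luciferase reporter (1 μg) and a Renilla reporter (0.1 μg) using Lipofectamine 3000. After 24 h, 15,000 cells/well were incubated with PBS or test compound (5 to 50 µM), with or without IL-1β, for 18 h at 37 °C. Dual-Glo Firefly, then Stop & Glo Renilla, 15 min RT each. Firefly normalised to Renilla and to ligand-treated cells.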

Another series deals with TNFR1/TNF. In words: Co-IP of TNFR1 and TNF. It counts as binding. The following applies: co-IP with His-tagged TNF beads, overnight 4 °C; FKC 50 µM or etanercept. Put shortly: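 Ni-NTA agarose beads loaded with His-tagged human TNF for 4 h at 4 °C and washed with PBS. […] Samples were analysed by Western blotting, with equal bead-bound TNF and input TNFR1 as pull-down controls.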

A further series concerns TNFR1 PLAD. In words: PLAD FRET biosensor. The note with it: HEK293 cells, 24 h; FKC 50 µM, ZAF 100 µM or co-treatment; N = 4. The class given is cell-based. Put shortly:
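PLAD FRET biosensor made by transient Lipofectamine 3000 transfection of HEK293 cells with donor-only or donor/acceptor FRET pair DNAs. Cells moved to 96-well plates at 15,000 cells/well and treated with PBS (negative control), test compound and/or zafirlukast for 24 h before fluorescence intensity readout.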

Series [4] has as its target T1, TNFR1. The note with it: 37 (ZAF); ref 55 (Pep4-19); cited from earlier work.

FKCRRWQWRMKK-NH2 [FKC]: the EC50 (usually the concentration at which the effect is half-maximal) on TNFR1 [1] came out at 25 µM. The “toxicity in HEK293 cells” value with HEK293 cells was “does not have any toxic effect in HEK293 cells”.
In the case of TEEEQQLY [compound 2305], the “inhibition of IL-23 signaling” value in the series on IL-23 receptor is reported as “noncompetitively inhibit IL-23 signaling”.
Regarding “Rho-FKCRRWQWRMKK-NH2 [rhodamine-conjugated FKC]”, the “localization in liver, kidney, and lung” value in series [2] is “localization of FKC in all tissues”.
In the case of VQRWLIVWRIRK-NH2 [IDR], the “inhibition of NF-κB activation (earlier reports)” value in the series with NF-κB activation is “inhibit NF-κB activation”.
With “IL-1β: cytokine that binds IL-1 receptor to stimulate NF-κB activation (MedChemExpress, Cat# HY-P7028)”, the “NF-κB activation relative to basal level (IL-1β)” value in series [3] came to 10 fold.
On to etanercept, for which the “effect on receptor–ligand interaction” value with TNFR1/TNF is listed as “disrupting receptor–ligand interaction”.
With `COc1cc(C(=O)NS(=O)(=O)c2ccccc2C)ccc1Cc1cn(C)c2ccc(NC(=O)OC3CCCC3)cc12` [ZAF, zafirlukast], the “FRET change of the PLAD biosensor” value with TNFR1 PLAD is listed as “reduced FRET in the PLAD biosensor”. Also, the “extent of inhibition of TNFR1 signaling” value on TNFR1 [4] is listed as “only exhibited partial inhibition”.
